Measured values: ChEMBL document CHEMBL4118269 (J Med Chem, 2018)
pKd: −log10 of the molar value. In brackets after ≈: the same amount, converted by molar mass.

Experiments:
[1] = biological target: Lanosterol 14-alpha demethylase (Candida albicans (strain SC5314 / ATCC MYA-2876) (Yeast), UniProt P10613); assay: Inhibition of Candida albicans CYP51 assessed as reduction in [3-3H]lanosterol 14alpha-demethylation at 0.75 uM preincubated for 60 secs followed by NADPH addition measured after 60 mins by RP-HPLC analysis relative to control; details: 1 h
Chain of Lanosterol 14-alpha demethylase (Candida albicans (strain SC5314 / ATCC MYA-2876) (Yeast), UniProt P10613) (P10613 whole entry): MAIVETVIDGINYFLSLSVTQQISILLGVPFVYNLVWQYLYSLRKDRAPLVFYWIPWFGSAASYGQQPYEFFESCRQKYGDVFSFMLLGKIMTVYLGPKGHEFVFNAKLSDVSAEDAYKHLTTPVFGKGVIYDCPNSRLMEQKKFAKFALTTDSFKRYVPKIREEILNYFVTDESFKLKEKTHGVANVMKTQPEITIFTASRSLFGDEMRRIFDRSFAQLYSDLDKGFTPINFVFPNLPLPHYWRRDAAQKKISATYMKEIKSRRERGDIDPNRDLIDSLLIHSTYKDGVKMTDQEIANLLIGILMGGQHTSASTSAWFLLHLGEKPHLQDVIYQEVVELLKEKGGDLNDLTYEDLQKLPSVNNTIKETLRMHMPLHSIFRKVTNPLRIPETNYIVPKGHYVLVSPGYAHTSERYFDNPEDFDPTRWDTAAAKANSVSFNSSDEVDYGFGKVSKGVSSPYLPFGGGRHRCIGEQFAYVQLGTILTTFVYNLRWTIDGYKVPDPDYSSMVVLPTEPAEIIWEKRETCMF
Outline: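 C. albicans CYP51 expressed in E. coli and purified, 0.5 μM, with 1.0 μM rat NADPH-P450 reductase, dilauroylphosphatidylcholine and isocitrate dehydrogenase/isocitrate regeneration in 50 mM potassium phosphate pH 7.2, 10% glycerol, 0.1% Triton X-100. Substrate 25 μM final; inhibitor:enzyme:substrate 1.5:1:50. 37 °C, started with 100 μM NADPH. Sterols extracted with EtOAc, radio-HPLC. Triplicate, mean ± SD.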

[2] = biological target: Lanosterol 14-alpha demethylase (Aspergillus) (UniProt B8NUK6+Q9P8R0+G4WW85); assay: Inhibition of Aspergillus fumigatus CYP51 assessed as reduction in [3-3H]eburicol 14alpha-demethylation at 0.75 uM preincubated for 60 secs followed by NADPH addition measured after 60 mins by RP-HPLC analysis relative to control
Outline: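 E. coli-expressed, purified CYP51 (0.5 μM) with rat NADPH-P450 reductase (1.0 μM), 100 μM dilauroylphosphatidylcholine, isocitrate dehydrogenase/isocitrate NADPH regeneration, in 50 mM K phosphate pH 7.2 with 10% glycerol and 0.1% Triton X-100. [3-3H]eburicol 25 μM final, inhibitor 0.75 μM final (1.5:1:50 inhibitor:enzyme:substrate), 37 °C. Started with 100 μM NADPH, 60 min, EtOAc extraction, radio-HPLC. Percent inhibition, triplicate, mean ± SD.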

[3] = Lipophilicity, log P of the compound; format: physicochemical; details: octanol/water
[4] = biological target: T1, Lanosterol 14-alpha demethylase (Aspergillus, UniProt B8NUK6+G4WW85+Q9P8R0); assay: Binding affinity to Aspergillus fumigatus CYP51 by spectral titration method; details: read-out: Kd(app)
T1 sequence (B8NUK6 whole entry): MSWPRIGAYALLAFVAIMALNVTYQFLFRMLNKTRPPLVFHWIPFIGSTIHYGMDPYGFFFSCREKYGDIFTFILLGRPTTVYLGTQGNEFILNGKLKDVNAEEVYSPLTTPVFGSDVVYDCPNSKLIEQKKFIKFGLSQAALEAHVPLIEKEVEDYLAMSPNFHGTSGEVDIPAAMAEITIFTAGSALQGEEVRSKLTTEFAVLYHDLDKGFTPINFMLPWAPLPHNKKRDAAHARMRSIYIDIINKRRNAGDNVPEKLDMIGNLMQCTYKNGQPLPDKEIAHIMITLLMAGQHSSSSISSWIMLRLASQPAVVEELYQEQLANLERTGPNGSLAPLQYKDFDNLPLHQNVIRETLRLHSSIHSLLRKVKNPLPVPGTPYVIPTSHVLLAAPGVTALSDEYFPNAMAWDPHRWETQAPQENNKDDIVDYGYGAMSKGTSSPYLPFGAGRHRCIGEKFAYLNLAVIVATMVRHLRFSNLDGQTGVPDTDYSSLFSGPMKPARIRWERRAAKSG
T1 sequence (Q9P8R0 whole entry): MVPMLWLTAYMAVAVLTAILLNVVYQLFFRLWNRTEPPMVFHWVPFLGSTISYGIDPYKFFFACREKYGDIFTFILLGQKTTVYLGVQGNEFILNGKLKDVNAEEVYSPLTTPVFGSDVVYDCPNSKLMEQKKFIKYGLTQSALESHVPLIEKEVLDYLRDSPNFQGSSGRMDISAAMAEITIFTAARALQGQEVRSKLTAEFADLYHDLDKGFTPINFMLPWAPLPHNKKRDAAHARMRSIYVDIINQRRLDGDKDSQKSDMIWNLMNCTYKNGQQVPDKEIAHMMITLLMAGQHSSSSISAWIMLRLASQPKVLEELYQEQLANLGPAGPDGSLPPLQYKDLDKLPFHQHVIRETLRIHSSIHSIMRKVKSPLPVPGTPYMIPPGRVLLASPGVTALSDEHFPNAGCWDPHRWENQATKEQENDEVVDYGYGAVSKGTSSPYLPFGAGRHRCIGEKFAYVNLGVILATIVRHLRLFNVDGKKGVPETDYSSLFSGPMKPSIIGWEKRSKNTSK
T1 sequence (G4WW85 whole entry): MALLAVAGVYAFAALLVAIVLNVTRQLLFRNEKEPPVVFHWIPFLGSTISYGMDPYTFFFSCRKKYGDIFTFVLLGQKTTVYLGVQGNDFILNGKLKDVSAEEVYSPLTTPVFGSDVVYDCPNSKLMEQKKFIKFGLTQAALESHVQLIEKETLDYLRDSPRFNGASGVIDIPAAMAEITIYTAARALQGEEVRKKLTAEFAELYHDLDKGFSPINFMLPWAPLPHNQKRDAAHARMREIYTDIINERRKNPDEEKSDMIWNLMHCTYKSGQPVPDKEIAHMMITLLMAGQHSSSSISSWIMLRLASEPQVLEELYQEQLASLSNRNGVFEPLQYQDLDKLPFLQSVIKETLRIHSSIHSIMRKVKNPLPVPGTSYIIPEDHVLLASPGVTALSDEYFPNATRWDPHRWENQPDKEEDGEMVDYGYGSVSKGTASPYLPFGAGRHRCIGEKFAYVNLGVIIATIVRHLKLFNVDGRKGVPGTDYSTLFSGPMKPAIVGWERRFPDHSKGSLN
Outline: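 Purified CYP51 at 0.5 μM in 5 cm path cuvettes, titrated from 0.2 mM DMSO stocks over 0.1–0.8 μM ligand. Type II red shift of the Soret band (417 to 424 nm) followed as ΔA (Amax−Amin) in difference spectra. Kd obtained by fitting to the quadratic tight-binding equation using total ligand and enzyme concentrations.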

[5] = Half life in human liver microsomes at 1 uM preincubated for 5 mins followed by NADPH addition measured up to 45 mins by LC-MS/MS analysis; format: ADME, microsome; details: 0.75 h
Outline: (§1)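 Pooled liver microsomes (0.5 mg/mL; male CD-1 mouse, male Sprague Dawley rat, or mixed-gender human) with 1 μM compound in 100 mM potassium phosphate pH 7.4, 3 mM MgCl2, 37 °C with shaking. 5 min preincubation, then 1 mM NADPH. Aliquots at 0, 3, 7, 15, 25, 45 min quenched in cold CH3CN with carbamazepine internal standard, then LC/MS/MS. Triplicate; T1/2 = ln2/k from the slope of ln % remaining versus time.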

[6] = Half life in CD-1 mouse liver microsomes at 1 uM preincubated for 5 mins followed by NADPH addition measured up to 45 mins by LC-MS/MS analysis; format: ADME, microsome; details: 0.75 h; outline: as §1
Aspergillus fumigatus [7] = assay: Antifungal activity against Aspergillus fumigatus 1022 after 48 hrs by CLSI M38-A2 protocol based assay; format: functional; details: Aspergillus fumigatus, 1022, 48 h; read-out: MIC100
Aspergillus fumigatus [8] = assay: Antifungal activity against Aspergillus fumigatus 32820 after 48 hrs by CLSI M38-A2 protocol based assay; format: functional; details: Aspergillus fumigatus, 32820, 48 h; read-out: MIC100
Aspergillus fumigatus [9] = assay: Antifungal activity against Aspergillus fumigatus MYA626 after 48 hrs by CLSI M38-A2 protocol based assay; format: functional; details: MYA626, 48 h, read-out: MIC100
in vitro [10] = details: human, liver microsomes
in vitro [11] = details: human, liver microsomes; remark: listed apart in the source
in vitro [12] = details: Sprague-Dawley, rat, liver microsomes
in vitro [13] = details: Sprague-Dawley, rat, liver microsomes; remark: listed apart in the source
in vitro [14] = details: CD-1, mouse, liver microsomes
in vitro [15] = details: CD-1, mouse, liver microsomes; remark: listed apart in the source
[16] = Half life in Sprague-Dawley rat liver microsomes at 1 uM preincubated for 5 mins followed by NADPH addition measured up to 45 mins by LC-MS/MS analysis; format: ADME, microsome; details: 0.75 h; outline: as §1
Aspergillus fumigatus [17] = assay: Antifungal activity against Aspergillus fumigatus after 48 hrs

Structure (SMILES)	inhibition at 0.75 µM [1] [%]	inhibition [2] [%]	logP [3]	pKd [4]	t1/2 [5] [h]	t1/2 [6] [h]	MIC (Aspergillus fumigatus [7]) [µg/mL]	MIC (Aspergillus fumigatus [8]) [µg/mL]	MIC (Aspergillus fumigatus [9]) [µg/mL]	CLint scaled at 0.75 h, 1 µM (in vitro [10]) [mL/min/kg]	CLhep predicted at 0.75 h, 1 µM (in vitro [11]) [mL/min/kg]	CLint scaled at 0.75 h, 1 µM (in vitro [12]) [mL/min/kg]	CLhep predicted at 0.75 h, 1 µM (in vitro [13]) [mL/min/kg]	CLint scaled at 0.75 h, 1 µM (in vitro [14]) [mL/min/kg]	CLhep predicted at 0.75 h, 1 µM (in vitro [15]) [mL/min/kg]	t1/2 [16] [h]	MIC (Aspergillus fumigatus [17]) [µg/mL]
O=C(N[C@@H](Cn1ccnc1)c1ccc(Cl)cc1Cl)c1ccc(-c2nnc(-c3ccc(OCC(F)(F)F)cc3F)o2)cc1	94	82	5.58	7.70	1.27	1.03	0.19 (≈ 0.306 µM)	0.06 (≈ 0.0967 µM)	0.39 (≈ 0.629 µM)	16.5	9.24	64	34	88	44		
O=C(N[C@@H](Cn1ccnc1)c1ccc(Cl)cc1Cl)c1ccc(-c2nnc(-c3ccccc3)o2)cc1	20	24	4.57	6.69	2.5	1.03	0.48 (≈ 0.952 µM)	0.08 (≈ 0.159 µM)		8.31	5.95	26.4	19.2	87	44	1.77	0.5 (≈ 0.991 µM)
O=C(N[C@@H](Cn1ccnc1)c1ccc(Cl)cc1Cl)c1ccc(-c2nnc(-c3ccc(C(F)(F)F)c(F)c3)o2)cc1	89	65	5.65	7.26	3.43	1.53	0.19 (≈ 0.322 µM)	0.09 (≈ 0.152 µM)	0.39 (≈ 0.661 µM)	6.06	4.07	36	24	60	36	1.28	
O=C(N[C@@H](Cn1ccnc1)c1ccc(Cl)cc1Cl)c1ccc(-c2nnc(-c3cc(F)cc(-c4ccccn4)c3)o2)cc1	87	80	5.49	7.21	0.217	1.65				96.6	17.3	36	24	55	34	1.3	
O=C(N[C@@H](Cn1ccnc1)c1ccc(Cl)cc1Cl)c1ccc(-c2nnc(-c3cc(F)cc(-c4ncncc4F)c3)o2)cc1	92	57	5.05	6.88	1.4	0.867	0.48 (≈ 0.776 µM)	0.19 (≈ 0.307 µM)	0.78 (≈ 1.26 µM)	14.9	8.37	27	19.5	104	48.3		
O=C(N[C@@H](Cn1ccnc1)c1ccc(Cl)cc1Cl)c1ccc(-c2nnc(-c3ccc(F)c(F)c3)o2)cc1		58	4.88	7.24	2.77	1.63	0.29 (≈ 0.537 µM)	0.08 (≈ 0.148 µM)	0.78 (≈ 1.44 µM)	7.53	5.54	31	21	55	34	1.52	
C[C@@H](c1ncncc1F)[C@](O)(Cn1cncn1)c1ccc(F)cc1F [VORICONAZOLE]				7.25													0.7 (≈ 2 µM)
